Calls of active or inactive are those of the source. No cut-off for these calls is given here.
Experiments:
[1] = biological target: T1, Chondroitin sulfate N-acetylgalactosaminyltransferase 1 (Homo sapiens) (UniProt Q8TDX6); assay: Destabilization of CSGalNacT-1 in human Huh7.5 cells assessed as reduction in CSGalNacT-1 mRNA levels by gene chip assay; assay type: cell-based
T1 sequence (whole entry): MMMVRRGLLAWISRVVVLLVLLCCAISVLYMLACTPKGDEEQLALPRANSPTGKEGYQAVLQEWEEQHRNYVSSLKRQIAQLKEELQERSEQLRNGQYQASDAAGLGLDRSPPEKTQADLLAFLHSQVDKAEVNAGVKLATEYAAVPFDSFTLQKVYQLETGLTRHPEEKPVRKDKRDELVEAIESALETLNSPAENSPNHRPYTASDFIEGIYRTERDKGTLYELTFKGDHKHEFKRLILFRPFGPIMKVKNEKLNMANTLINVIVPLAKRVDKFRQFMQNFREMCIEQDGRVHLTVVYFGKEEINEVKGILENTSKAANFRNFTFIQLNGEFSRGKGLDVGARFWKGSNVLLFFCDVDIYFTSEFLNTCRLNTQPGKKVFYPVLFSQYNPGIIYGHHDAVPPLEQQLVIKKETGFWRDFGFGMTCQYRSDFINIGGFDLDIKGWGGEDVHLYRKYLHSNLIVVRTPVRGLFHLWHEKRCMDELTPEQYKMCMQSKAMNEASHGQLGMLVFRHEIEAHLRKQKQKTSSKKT

[2] = Resistance ratio of EC50 for antiviral activity against HCV J6/JFH/JC1 harboring D168V mutant infected in human Huh7.5 cells to EC50 for antiviral activity against wild-type HCV J6/JFH/JC1 infected in human Huh7.5 cells; assay type: functional
[3] = biological target: T1, Chondroitin sulfate N-acetylgalactosaminyltransferase 1 (Homo sapiens); assay: Destabilization of CSGalNacT-1 in human Huh7.5 cells assessed as down regulation of CSGalNacT-1 protein levels at 25 uM measured after 24 hrs in presence of protease inhibitor MG132 by Western blot analysis; assay type: cell-based
Outline: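 Huh7.5 cells cotreated with compound (25 μM) and proteasome inhibitor MG132 (1 μM). Cells given compound alone or MG132 alone served as controls. After 24 h, total intracellular protein extracted and CSGalNAcT-1 detected by Western blot.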

Hepatitis C virus [4] = assay: Antiviral activity against HCV J6/JFH/JC1 harboring A156T mutant infected in human Huh7.5 cells assessed as inhibition of viral replication measured after 72 hrs by qRT-PCR analysis; assay type: functional, organism-based, Hepacivirus hominis; settings: J6/JFH/JC1, Huh7.5, 72 h
Hepatitis C virus [5] = assay: Antiviral activity against wild-type HCV J6/JFH/JC1 infected in human Huh7.5 cells assessed as inhibition of viral replication measured after 72 hrs by qRT-PCR analysis; assay type: functional, organism-based, Hepacivirus hominis; settings: J6/JFH/JC1, Huh7.5, 72 h
Outline: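 Huh7.5 cells seeded at 3 × 10^4/cm2 and incubated 24 h. Infected with wild-type HCVcc stock (45 IU/cell) with compound or solvent control added at the same time. After 72 h, intracellular RNA measured by one-step qRT-PCR and core protein by Western blot. EC50 by Reed & Muench method, mean ± SD from three independent experiments.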

Hepatitis C virus [6] = assay: Synergistic antiviral activity against HCV J6/JFH/JC1 infected in human HuH7.5 cells assessed as inhibition of viral protein levels at 6.25 uM in presence of daclatasvir measured after 72 hrs by western blot analysis; assay type: functional, organism-based; settings: Hepacivirus hominis
Outline: (§1)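 Huh7.5 cells infected with HCV (45 IU/cell) and simultaneously treated with compound (6.25 μM) alone, DAA alone, or both. […] Intracellular protein analysed by Western blot at 72 h. At least triplicate, mean ± SD, Student's t test.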

[7] = biological target: T1, Chondroitin sulfate N-acetylgalactosaminyltransferase 1 (Homo sapiens); assay: Destabilization of CSGalNacT-1 in HCV infected human HuH7.5 cells assessed as reduction in CSGalNacT-1 protein levels measured after 72 hrs by Western blot analysis; settings: dose 6.25-100 µM
Outline: (§2)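 Huh7.5 cells infected with HCV (45 IU/cell) and exposed to compound for 72 h. CSGalNAcT-1 protein measured by Western blot and mRNA by qRT-PCR. Error bars are SD of three independent experiments.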

[8] = Antiviral activity against HCV subtype 2a J6/JFH/JC1 infected in human Huh7.5 cells assessed as reduction in viral RNA levels measured after 72 hrs by qRT-PCR analysis; settings: Hepatitis C virus, J6/JFH/JC1, Huh7.5, 72 h
[9] = biological target: T1, Chondroitin sulfate N-acetylgalactosaminyltransferase 1 (Homo sapiens); assay: Destabilization of CSGalNacT-1 in human Huh7.5 cells assessed as reduction in CSGalNacT-1 mRNA levels at 6.25 to 100 uM measured after 72 hrs by qRT-PCR analysis; assay type: cell-based; settings: dose 6.25-100 µM
[10] = Resistance ratio of EC50 for antiviral activity against HCV J6/JFH/JC1 harboring S282T mutant infected in human Huh7.5 cells to EC50 for antiviral activity against wild-type HCV J6/JFH/JC1 infected in human Huh7.5 cells; assay type: functional
Hepatitis C virus [11] = assay: Synergistic antiviral activity against HCV J6/JFH/JC1 infected in human HuH7.5 cells assessed as inhibition of viral protein levels at 6.25 uM in presence of sofosbuvir measured after 72 hrs by western blot analysis; assay type: functional, organism-based; settings: Hepacivirus hominis; outline: as §1
[12] = biological target: T1, Chondroitin sulfate N-acetylgalactosaminyltransferase 1 (Homo sapiens); assay: Destabilization of CSGalNacT-1 in HCV infected human HuH7.5 cells assessed as reduction in CSGalNacT-1 mRNA levels at 6.25 to 100 uM measured after 72 hrs by qRT-PCR analysis; settings: dose 6.25-100 µM; outline: as §2
Hepatitis C virus [13] = assay: Antiviral activity against HCV J6/JFH/JC1 harboring D168V mutant infected in human Huh7.5 cells assessed as inhibition of viral replication measured after 72 hrs by qRT-PCR analysis; assay type: functional, organism-based, Hepacivirus hominis; settings: J6/JFH/JC1, Huh7.5, 72 h
Hepacivirus hominis = assay: Inhibition of HCV NS5B polymerase
Hepatitis C virus [14] = assay: Antiviral activity against HCV infected in human HuH7.5 cells assessed as inhibition of viral protein level during early stage at 6.25 to 25 uM incubated for 2 hrs prior to compound washout followed by supplementation of fresh culture medium and measured after 72 hrs by Western blot analysis; assay type: functional, organism-based; settings: Hepacivirus hominis; Huh-7; dose 6.25-25 µM
Outline: (§3)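 Huh7.5 cells seeded 24 h earlier, infected with HCV (150 IU/cell) with simultaneous compound or solvent control for 2 h. Cells washed with PBS and given fresh medium. Intracellular RNA (qRT-PCR) and protein (Western blot) extracted at 72 h.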

[15] = Selectivity index, ratio of CC50 for cytotoxicity against human Huh7.5 cells assessed as reduction in cell viability incubated for 72 hrs by MTT assay to EC50 for antiviral activity against HCV genotype 2a J6/JFH/JC1 infected in human Huh7.5 cells assessed as reduction in viral RNA levels measured after 72 hrs by qRT-PCR analysis; assay type: toxicity, cell-based; settings: read-out: Ratio CC50/EC50
Hepatitis C virus [16] = assay: Antiviral activity against HCV infected in human HuH7.5 cells assessed as inhibition of viral RNA levels during early stage at 6.25 to 25 uM incubated for 2 hrs prior to compound washout followed by supplementation of fresh culture medium and measured after 72 hrs by qRT-PCR analysis; assay type: functional, organism-based; settings: Hepacivirus hominis; Huh-7; dose 6.25-25 µM; outline: as §3
Hepatitis C virus [17] = assay: Antiviral activity against HCV J6/JFH/JC1 harboring S282T mutant infected in human Huh7.5 cells assessed as inhibition of viral replication measured after 72 hrs by qRT-PCR analysis; assay type: functional, organism-based, Hepacivirus hominis; settings: J6/JFH/JC1, Huh7.5, 72 h
Hepatitis C virus [18] = assay: Synergistic antiviral activity against HCV J6/JFH/JC1 infected in human HuH7.5 cells assessed as combination index measured after 72 hrs in presence of daclatasvir by Chou-Talalay method; assay type: functional, Hepacivirus hominis

Q: Which results are given for COc1cc(/C=C/c2ccccc2)c(C(=O)O)c(O)c1CC=C(C)C?
A: Activity [1]: Active; Ratio EC50 [2]: 1.3; Activity [3]: inactive; EC50 (Hepatitis C virus [4]): 6.44 µM; EC50 (Hepatitis C virus [5]): 3.03 µM; Activity (Hepatitis C virus [6]): Active; Activity [7]: Dose-dependent effect; EC50 [8]: 3.17 µM; Activity [9]: inactive; Ratio EC50 [10]: 2.8; Activity (Hepatitis C virus [11]): Active; Activity [12]: inactive; EC50 (Hepatitis C virus [13]): 3.8 µM; inhibition (Hepacivirus hominis): inactive; Activity (Hepatitis C virus [14]): inactive; selectivity ratio at 72 h [15]: 40; Activity (Hepatitis C virus [16]): inactive; EC50 (Hepatitis C virus [17]): 8.59 µM; CI (Hepatitis C virus [18]): 0.76

— ChEMBL document CHEMBL4715793 (J Med Chem, 2016)
